These results are taken from ChEMBL document CHEMBL1137681, “Design, synthesis and characterization of N9/N7-substituted 6-aminopurines as VEGF-R and EGF-R inhibitors” (Eur J Med Chem, 2009).

Calls of active or inactive are those of the source. The calls are words filed in the database; no cut-off is given here.

Test [1] concerns the target T1, Serine/threonine-protein kinase PLK4 (Homo sapiens) (UniProt O00444).
T1 sequence (whole entry): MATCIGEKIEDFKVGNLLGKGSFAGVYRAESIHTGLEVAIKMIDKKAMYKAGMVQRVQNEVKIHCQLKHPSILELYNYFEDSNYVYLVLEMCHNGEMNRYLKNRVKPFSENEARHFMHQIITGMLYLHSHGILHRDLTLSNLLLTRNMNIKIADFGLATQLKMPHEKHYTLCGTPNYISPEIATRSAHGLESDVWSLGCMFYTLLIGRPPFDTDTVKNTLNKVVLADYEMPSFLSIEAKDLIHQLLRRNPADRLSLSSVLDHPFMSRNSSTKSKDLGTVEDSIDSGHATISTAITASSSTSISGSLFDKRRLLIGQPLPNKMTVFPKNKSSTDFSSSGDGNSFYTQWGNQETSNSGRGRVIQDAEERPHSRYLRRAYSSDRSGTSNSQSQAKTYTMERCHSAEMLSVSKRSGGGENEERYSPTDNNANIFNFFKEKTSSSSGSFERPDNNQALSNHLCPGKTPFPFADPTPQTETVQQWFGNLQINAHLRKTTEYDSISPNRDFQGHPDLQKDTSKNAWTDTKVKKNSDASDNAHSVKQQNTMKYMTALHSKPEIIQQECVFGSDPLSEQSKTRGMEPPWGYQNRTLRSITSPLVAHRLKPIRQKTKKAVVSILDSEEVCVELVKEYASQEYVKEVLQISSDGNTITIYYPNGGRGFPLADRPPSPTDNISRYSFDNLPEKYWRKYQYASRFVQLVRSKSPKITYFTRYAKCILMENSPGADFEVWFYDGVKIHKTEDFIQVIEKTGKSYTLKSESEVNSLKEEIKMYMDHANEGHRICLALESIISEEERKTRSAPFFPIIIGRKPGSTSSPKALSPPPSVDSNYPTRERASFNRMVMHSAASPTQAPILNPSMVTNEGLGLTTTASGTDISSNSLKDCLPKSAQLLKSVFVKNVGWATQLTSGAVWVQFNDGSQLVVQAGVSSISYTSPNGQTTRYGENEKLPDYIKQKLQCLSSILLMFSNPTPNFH
The experiment in a line: Inhibition of SAK up to 100 uM.

Test [2] concerns the target Cyclin-dependent kinase 2 (Homo sapiens) (UniProt P24941). The experiment in a line: Inhibition of CDK2/cyclin A up to 100 uM. In a few lines:
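Buffer was HEPES-NaOH pH 7.5 with MgCl2/MnCl2, vanadate, DTT, PEG20000 and 1% DMSO. Run 80 min at 30 °C, H3PO4 stop, NaCl wash, scintillation read-out. IC50 from 10 concentrations, singlicate.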

The next test addresses Angiopoietin-1 receptor (Homo sapiens, UniProt Q02763). The experiment in a line: Inhibition of TIE2.
The target of test [3] is Receptor-type tyrosine-protein kinase FLT3 (Homo sapiens) (UniProt P36888). Put plainly: Inhibition of FLT3 up to 100 uM.
For test [4], the target named is T2, NUAK family SNF1-like kinase 1 (Homo sapiens) (UniProt O60285).
T2 sequence (whole entry): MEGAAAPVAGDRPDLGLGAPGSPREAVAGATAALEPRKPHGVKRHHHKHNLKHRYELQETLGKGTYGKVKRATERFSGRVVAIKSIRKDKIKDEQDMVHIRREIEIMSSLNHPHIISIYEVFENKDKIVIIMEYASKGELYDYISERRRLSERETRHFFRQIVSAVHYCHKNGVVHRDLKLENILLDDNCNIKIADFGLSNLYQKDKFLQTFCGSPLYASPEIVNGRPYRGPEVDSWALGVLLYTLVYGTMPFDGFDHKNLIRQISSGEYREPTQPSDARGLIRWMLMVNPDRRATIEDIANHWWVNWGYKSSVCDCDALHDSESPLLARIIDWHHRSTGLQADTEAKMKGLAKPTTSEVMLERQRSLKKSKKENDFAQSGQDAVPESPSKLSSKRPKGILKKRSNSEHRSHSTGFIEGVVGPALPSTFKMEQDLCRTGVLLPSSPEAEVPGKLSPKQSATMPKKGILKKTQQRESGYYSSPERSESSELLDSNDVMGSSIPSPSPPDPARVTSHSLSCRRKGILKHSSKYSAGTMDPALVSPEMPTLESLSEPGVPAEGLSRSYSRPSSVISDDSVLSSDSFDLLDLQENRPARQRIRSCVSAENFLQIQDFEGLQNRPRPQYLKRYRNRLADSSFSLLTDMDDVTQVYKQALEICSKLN
Put plainly: Inhibition of ARK5 up to 100 uM.

The target of test [5] is Proto-oncogene tyrosine-protein kinase Src (Homo sapiens, UniProt P12931). The experiment in a line: Inhibition of SRC.
For test [6], the target named is Vascular endothelial growth factor receptor 2 (Homo sapiens, UniProt P35968). Put plainly: Inhibition of VEGFR2.
Test [7] concerns the target Mitogen-activated protein kinase kinase kinase 8 (Homo sapiens) (UniProt P41279). The experiment in a line: Inhibition of COT.
Test [8] concerns the target Vascular endothelial growth factor receptor 3 (Homo sapiens, UniProt P35916). Put plainly: Inhibition of VEGFR3.
A further test concerns the target Aurora kinase B (Homo sapiens, UniProt Q96GD4). The experiment in a line: Inhibition of Aurora B. In a few lines:
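Buffer was HEPES-NaOH pH 7.5 with MgCl2, MnCl2, vanadate, DTT, PEG20000 and 1% DMSO. Run 80 min at 30 °C, quenched with 2% H3PO4, NaCl-washed, then scintillation-counted. IC50 fitted from 10 concentrations tested once each.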

Test [9] deals with Casein kinase II subunit alpha (Homo sapiens) (UniProt P68400). The experiment in a line: Inhibition of CK2alpha1. The essentials: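 Run in HEPES-NaOH pH 7.5 with MgCl2, MnCl2, orthovanadate, DTT, PEG20000 and 1% DMSO at 30 °C for 80 min. IC50 from 10 concentrations, singlicate.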
Test [10] deals with Receptor tyrosine-protein kinase erbB-2 (Homo sapiens, UniProt P04626). The experiment in a line: Inhibition of ERBB2. In a few lines:
(§1)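 Buffer: HEPES-NaOH pH 7.5, Mg2+/Mn2+, vanadate, DTT, PEG20000, 1% DMSO. Incubated 30 °C for 80 min, stopped with 2% H3PO4, washed, and scintillation-counted. IC50 from 10 concentrations in singlicate.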

Test [11] addresses Focal adhesion kinase 1 (Homo sapiens) (UniProt Q05397). Put plainly: Inhibition of FAK up to 100 uM. In a few lines: as §1
In test [12] the target is Insulin receptor (Homo sapiens) (UniProt P06213). The experiment in a line: Inhibition of INSR up to 100 uM.
Test [13] has as its target Hepatocyte growth factor receptor (Homo sapiens) (UniProt P08581). Put plainly: Inhibition of MET up to 100 uM.
Test [14] addresses Epidermal growth factor receptor (Homo sapiens, UniProt P00533). The experiment in a line: Inhibition of EGFR.
Test [15] concerns the target Cyclin-dependent kinase 4/cyclin D1 (Homo sapiens) (UniProt P11802+P24385). The experiment in a line: Inhibition of CDK4/Cyclin D1 up to 100 uM. The test is classed as protein-complex assay. In a few lines: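 Buffer: HEPES-NaOH pH 7.5, Mg2+/Mn2+, vanadate, DTT, PEG20000, 1% DMSO. Incubated 80 min at 30 °C, stopped with 2% H3PO4, washed with 0.9% NaCl, and counted by scintillation. IC50 from 10 concentrations, singlicate.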

Chain of Receptor tyrosine-protein kinase erbB-2 (P04626 whole entry): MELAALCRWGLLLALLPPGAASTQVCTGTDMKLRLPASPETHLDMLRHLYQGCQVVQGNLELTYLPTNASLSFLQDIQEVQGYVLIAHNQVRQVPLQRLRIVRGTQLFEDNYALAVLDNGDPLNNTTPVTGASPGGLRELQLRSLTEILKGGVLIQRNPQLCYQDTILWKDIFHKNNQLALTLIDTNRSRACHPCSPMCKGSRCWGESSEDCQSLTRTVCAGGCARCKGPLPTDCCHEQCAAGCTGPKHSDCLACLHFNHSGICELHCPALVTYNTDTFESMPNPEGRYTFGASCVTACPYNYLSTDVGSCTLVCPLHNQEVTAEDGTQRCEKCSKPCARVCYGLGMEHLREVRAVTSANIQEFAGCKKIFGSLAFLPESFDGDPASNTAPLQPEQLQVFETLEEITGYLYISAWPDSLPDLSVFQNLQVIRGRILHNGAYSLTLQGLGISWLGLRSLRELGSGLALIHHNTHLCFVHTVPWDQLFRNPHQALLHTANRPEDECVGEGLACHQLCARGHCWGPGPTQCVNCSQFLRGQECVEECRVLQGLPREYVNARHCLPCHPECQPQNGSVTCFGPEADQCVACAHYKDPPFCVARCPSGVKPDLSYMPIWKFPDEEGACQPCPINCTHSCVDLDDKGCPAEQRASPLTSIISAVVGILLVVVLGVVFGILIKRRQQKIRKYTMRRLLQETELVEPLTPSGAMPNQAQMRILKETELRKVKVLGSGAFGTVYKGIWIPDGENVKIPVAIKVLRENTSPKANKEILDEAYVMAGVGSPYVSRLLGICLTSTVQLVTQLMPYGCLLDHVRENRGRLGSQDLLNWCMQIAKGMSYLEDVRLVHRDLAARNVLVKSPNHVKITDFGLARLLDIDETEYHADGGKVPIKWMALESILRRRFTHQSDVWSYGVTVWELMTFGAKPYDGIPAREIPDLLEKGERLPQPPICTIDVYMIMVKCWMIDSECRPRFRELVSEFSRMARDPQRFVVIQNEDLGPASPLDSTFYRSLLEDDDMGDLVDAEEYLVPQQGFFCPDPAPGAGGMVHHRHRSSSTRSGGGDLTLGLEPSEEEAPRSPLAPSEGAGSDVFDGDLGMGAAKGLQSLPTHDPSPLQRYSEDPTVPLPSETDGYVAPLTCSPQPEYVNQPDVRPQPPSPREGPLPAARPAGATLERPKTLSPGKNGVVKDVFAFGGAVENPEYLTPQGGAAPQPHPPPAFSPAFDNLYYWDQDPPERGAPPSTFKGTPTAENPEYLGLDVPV
Chain of Casein kinase II subunit alpha (Homo sapiens) (P68400 whole entry, looked up): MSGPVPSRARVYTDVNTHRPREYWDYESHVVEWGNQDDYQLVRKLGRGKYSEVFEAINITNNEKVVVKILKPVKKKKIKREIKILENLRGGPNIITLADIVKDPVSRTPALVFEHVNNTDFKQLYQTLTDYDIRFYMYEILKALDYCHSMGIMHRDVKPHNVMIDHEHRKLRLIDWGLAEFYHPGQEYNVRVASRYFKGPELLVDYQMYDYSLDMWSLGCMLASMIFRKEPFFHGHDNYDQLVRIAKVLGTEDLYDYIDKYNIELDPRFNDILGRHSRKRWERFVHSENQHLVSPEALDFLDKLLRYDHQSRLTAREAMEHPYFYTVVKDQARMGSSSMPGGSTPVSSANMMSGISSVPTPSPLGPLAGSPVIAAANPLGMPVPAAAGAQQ
Chain of Mitogen-activated protein kinase kinase kinase 8 (Homo sapiens) (P41279 whole entry): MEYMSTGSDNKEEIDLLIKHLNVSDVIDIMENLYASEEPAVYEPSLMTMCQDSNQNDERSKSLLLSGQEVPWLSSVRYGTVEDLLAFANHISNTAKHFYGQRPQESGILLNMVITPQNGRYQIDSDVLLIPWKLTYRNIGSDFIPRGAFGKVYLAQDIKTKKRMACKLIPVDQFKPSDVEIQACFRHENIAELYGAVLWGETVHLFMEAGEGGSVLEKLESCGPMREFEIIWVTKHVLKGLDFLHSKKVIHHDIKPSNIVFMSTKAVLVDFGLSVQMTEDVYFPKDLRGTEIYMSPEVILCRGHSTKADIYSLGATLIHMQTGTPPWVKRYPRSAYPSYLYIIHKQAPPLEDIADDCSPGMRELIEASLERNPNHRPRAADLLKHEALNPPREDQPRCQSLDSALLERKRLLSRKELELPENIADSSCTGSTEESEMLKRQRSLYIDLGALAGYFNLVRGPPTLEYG
Chain of Receptor-type tyrosine-protein kinase FLT3 (Homo sapiens) (P36888 whole entry): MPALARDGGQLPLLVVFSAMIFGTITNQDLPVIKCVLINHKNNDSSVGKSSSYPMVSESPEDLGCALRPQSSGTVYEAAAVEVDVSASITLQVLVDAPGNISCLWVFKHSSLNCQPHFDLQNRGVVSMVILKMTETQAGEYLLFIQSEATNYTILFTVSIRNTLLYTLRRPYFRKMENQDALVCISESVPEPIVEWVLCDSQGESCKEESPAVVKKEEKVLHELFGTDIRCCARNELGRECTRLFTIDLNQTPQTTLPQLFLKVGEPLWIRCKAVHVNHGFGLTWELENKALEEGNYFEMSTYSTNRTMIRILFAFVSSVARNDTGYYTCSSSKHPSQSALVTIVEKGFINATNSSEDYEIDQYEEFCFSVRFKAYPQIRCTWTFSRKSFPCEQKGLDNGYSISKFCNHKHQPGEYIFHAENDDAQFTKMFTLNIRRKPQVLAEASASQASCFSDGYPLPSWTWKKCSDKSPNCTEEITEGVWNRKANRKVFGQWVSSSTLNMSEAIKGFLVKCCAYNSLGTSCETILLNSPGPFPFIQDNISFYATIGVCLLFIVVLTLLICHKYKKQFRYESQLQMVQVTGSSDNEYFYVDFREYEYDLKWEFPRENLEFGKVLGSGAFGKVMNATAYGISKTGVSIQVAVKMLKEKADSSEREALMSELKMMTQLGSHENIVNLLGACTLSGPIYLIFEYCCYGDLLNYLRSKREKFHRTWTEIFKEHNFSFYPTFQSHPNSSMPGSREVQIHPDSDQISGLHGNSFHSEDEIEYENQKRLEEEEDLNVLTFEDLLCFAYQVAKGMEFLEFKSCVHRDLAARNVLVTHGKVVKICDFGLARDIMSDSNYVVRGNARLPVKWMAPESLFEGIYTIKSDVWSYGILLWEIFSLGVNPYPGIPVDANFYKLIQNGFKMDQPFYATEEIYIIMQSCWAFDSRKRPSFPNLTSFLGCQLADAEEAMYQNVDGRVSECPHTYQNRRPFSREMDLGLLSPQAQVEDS
Chain of Aurora kinase B (Q96GD4 whole entry): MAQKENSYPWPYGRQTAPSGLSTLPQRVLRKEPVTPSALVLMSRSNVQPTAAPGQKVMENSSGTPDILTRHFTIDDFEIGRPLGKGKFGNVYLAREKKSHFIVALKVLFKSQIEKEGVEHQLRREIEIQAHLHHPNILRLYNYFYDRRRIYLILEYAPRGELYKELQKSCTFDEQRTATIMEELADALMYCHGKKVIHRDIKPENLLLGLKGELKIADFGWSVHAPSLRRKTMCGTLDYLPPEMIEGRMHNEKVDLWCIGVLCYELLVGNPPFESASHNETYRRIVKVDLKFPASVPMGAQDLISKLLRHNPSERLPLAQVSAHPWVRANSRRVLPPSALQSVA
Chain of Proto-oncogene tyrosine-protein kinase Src (P12931 2-536 limits assumed): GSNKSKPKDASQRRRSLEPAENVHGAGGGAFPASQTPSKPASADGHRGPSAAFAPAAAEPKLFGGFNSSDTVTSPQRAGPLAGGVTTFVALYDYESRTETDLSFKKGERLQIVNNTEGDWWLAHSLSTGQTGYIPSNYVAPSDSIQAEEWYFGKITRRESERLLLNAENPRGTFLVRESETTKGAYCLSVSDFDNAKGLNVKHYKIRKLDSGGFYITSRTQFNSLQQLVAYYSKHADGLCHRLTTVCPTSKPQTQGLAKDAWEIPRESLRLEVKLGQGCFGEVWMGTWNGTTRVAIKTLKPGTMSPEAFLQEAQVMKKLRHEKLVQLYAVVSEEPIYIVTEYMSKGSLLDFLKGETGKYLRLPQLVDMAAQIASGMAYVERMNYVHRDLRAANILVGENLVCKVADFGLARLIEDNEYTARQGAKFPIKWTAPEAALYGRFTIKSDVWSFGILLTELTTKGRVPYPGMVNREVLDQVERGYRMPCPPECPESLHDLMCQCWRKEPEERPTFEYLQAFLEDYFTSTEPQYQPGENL
Chain of Focal adhesion kinase 1 (Homo sapiens) (Q05397 2-1052 limits assumed): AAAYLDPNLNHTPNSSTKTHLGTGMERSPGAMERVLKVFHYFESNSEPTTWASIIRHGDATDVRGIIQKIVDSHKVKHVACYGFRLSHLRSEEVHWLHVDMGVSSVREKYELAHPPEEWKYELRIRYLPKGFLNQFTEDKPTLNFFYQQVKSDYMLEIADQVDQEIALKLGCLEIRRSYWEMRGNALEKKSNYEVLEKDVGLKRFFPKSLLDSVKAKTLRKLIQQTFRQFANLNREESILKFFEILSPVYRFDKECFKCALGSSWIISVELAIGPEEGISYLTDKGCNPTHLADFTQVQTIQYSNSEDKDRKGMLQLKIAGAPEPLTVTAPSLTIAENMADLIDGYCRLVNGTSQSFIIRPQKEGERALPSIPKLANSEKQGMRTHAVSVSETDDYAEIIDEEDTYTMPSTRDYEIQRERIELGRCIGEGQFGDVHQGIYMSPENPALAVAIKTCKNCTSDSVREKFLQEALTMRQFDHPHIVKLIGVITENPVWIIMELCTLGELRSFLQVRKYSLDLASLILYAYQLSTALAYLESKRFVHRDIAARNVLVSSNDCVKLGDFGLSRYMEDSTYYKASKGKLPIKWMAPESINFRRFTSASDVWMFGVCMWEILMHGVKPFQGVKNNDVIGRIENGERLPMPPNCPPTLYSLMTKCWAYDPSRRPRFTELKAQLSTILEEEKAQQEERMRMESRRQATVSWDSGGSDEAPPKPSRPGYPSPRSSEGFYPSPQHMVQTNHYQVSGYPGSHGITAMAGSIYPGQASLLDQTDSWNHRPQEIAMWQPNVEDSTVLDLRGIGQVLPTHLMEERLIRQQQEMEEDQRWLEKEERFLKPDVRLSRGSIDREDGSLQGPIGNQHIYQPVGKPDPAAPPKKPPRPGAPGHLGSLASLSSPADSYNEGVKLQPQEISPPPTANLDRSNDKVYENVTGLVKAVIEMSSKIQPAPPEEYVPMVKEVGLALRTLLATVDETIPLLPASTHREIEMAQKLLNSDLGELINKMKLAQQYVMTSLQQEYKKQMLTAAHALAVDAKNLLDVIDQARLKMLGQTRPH

A word on the IC50: it is the concentration that inhibits the measured activity by half. For the compound `Nc1ncnc2c1ncn2CC(=O)c1c[nH]c2ccccc12`, the inhibition entry in test [1], in [2], in test [3], in [4], in [5] and in test [7] was “inactive” each time. The inhibition entry in [8], in test [9], in test [11], in test [12], in test [13] and in [15] was “inactive” throughout. Besides, the half-inhibitory concentration (IC50) at Angiopoietin-1 receptor was determined as 85 µM; in [6], 81 µM; against Aurora kinase B, 69 µM; in test [10] it was 95 µM; in test [14] it was 35 µM.
For the compound `COc1ncnc2ncn(CC(=O)c3ccccc3)c12`, the inhibition result (in [1]; in test [2]; on Angiopoietin-1 receptor; in [3]; in test [4]; in test [5]) was “inactive” throughout. In addition, the inhibition entry (in test [6]; in test [7]; in [8]; on Aurora kinase B; in test [9]; in [10]) was “inactive” in each case. For the same compound, the inhibition entry in [11], in test [12], in test [13], in test [14] and in [15] was “inactive” each time.
With `COc1ncnc2c1ncn2CC(=O)c1ccccc1`, the inhibition entry (in [1]; in test [2]; on Angiopoietin-1 receptor; in test [3]; in [4]; in test [5]) was “inactive” throughout. The inhibition result (in test [7]; on Aurora kinase B; in test [9]; in test [10]; in test [11]; in test [12]) was “inactive” in each case. The inhibition entry in test [13], in test [14] and in test [15] was “inactive” each time. The concentration for half-maximal inhibition (IC50) in test [6] came to 25 µM; in test [8], 45 µM.
Take `Nc1ncnc2ncn(CC(=O)c3c[nH]c4ccccc34)c12`: the inhibition entry in test [1], in test [2], in [3], in test [4], in test [7] and in test [8] was “inactive” each time. In addition, the inhibition result (on Aurora kinase B; in [9]; in test [10]; in [11]; in test [12]; in test [13]) was “inactive” throughout. For the same compound, the inhibition result in [15] is “inactive”. Besides, the half-maximal inhibitory concentration (IC50) against Angiopoietin-1 receptor was determined as 95 µM; in test [6], 30 µM.
`Nc1ncnc2c1ncn2CC(=O)c1ccccn1`: the inhibition entry (in test [1]; in [2]; on Angiopoietin-1 receptor; in test [3]; in test [4]; in test [5]) was “inactive” each time. The inhibition result (in [6]; in [7]; in test [8]; on Aurora kinase B; in [9]; in test [10]) was “inactive” in each case. In addition, the inhibition result in test [11], in [12], in test [13] and in [15] was “inactive” each time. The half-maximal inhibitory concentration (IC50) in [14] stood at 89 µM.
On to `Nc1ncnc2c1ncn2CC(=O)c1ccccc1`, for which the inhibition result in test [1], in test [2], in test [3], in [4], in [7] and in [8] was “inactive” throughout. For the same compound, the inhibition entry (on Aurora kinase B; in [9]; in test [11]; in test [12]; in test [13]; in [15]) was “inactive” in each case. This compound also gave an IC50 in test [14] of 75 µM.
With `Nc1ncnc2ncn(CC(=O)c3ccccc3)c12`, the inhibition entry (in [1]; in [2]; at Angiopoietin-1 receptor; in [3]; in test [4]; in test [5]) was “inactive” each time. Further, the inhibition entry (in [6]; in [7]; at Aurora kinase B; in test [9]; in test [10]; in [11]) was “inactive” throughout. Further, the inhibition result in test [12], in test [13] and in test [15] was “inactive” in each case.
